Measurements gathered from unrelated publications.
Each line is one published result; the experiments were not run side by side.
Effect on: cell growth or viability

CN(C)C(=O)Nc1nc2ccc(Br)cc2c(=O)n1-c1ccccc1  IC50 (SW480; MTT; 48 h): > 200 µM
O=C(NO)c1ccc(Cn2cnc3c(Nc4ccc(Cl)cc4)ncnc32)cc1  IC50 (MM1.S; MTT; 72 h): 2.64 µM
Cc1cc2c(C(N)=O)cccc2n1-c1nc2c(c(NCc3ccccc3)n1)CCCN2  IC50 (MM1.S; 72 h): 0.7 µM
Cc1ccc(NNc2nc3ccc(Br)cc3c(=O)n2-c2ccccc2)cc1  IC50 (SW480; MTT; 48 h): 85.4 µM
Cc1nc(Nc2ncc(C(=O)Nc3c(C)cccc3Cl)s2)cc(N2CC[C@H](O)C2)n1  IC50 (Toledo; ATP luminescence; 72 h): > 10 µM
NNc1nc2ccc(Br)cc2c(=O)n1-c1ccc(Cl)cc1  IC50 (SW480; MTT; 48 h): 10.9 µM
O=P1(c2ccccc2)CCCCC1  IC50 (SW480; MTT; 72 h): > 100 µM
NNc1nc2ccc(Br)cc2c(=O)n1-c1ccc(F)cc1  IC50 (SW480; MTT; 48 h): 14.7 µM
CCOc1cc2ncc(C#N)c(Nc3ccc(OCc4ccccn4)c(Cl)c3)c2cc1NC(=O)/C=C/CN(C)C  IC50 (NCI-N87; ATP luminescence): 0.0185 µM
CC(C)C[C@H](NC(=O)[C@@H]1Cc2c(F)c(F)c(c(F)c2F)Sc2ccc(cc2)CC(=O)N[C@@H](C(C)C)C(=O)N1)C(=O)[C@@]1(C)CO1  IC50 (D283 Med): 0.091 µM
COc1cccc2c1C(=O)c1c(O)c3c(c(O)c1C2=O)C[C@@](O)(C(=O)CO)C[C@@H]3O[C@H]1C[C@H](N)[C@H](O)[C@H](C)O1  IC50 (SW480; MTT; 48 h): 0.09 µM
Nc1ccccc1NC(=O)c1ccc(Cn2cnc3c(Nc4ccc(Br)cc4F)ncnc32)cc1  IC50 (MM1.S; MTT; 72 h): 1.47 µM
CC1(P2(=O)CCCCC2)C=CCC=C1  IC50 (SW480; MTT; 72 h): > 100 µM
C=C1CC[C@@H]2[C@](C)(CO)[C@H](O)CC[C@@]2(C)[C@@H]1C/C=C1/C(=O)OC[C@H]1O  IC50 (SW480; MTT; 48 h): 4.48 µM
C#Cc1cccc(Nc2ncnc3cc(OCCOC)c(OCCOC)cc23)c1  IC50 (SW480; MTT; 48 h): 11.2 µM
CN1CCC(NC2CCc3[nH]c4c(C(N)=O)ccc(-c5ccccc5Cl)c4c3C2)CC1 (centres unmarked)  IC50 (HGC-27; 96 h): 0.00961 µM
CC(=O)Nc1ccc(O)cc1  IC50 (THLE-2; MTT): 28.6 µM
CN(C)C(=O)Nc1nc2c(Cl)cc(Cl)cc2c(=O)n1-c1ccccc1  IC50 (SW480; MTT; 48 h): > 200 µM
CS(=O)(=O)CCNCc1ccc(-c2ccc3ncnc(Nc4ccc(OCc5cccc(F)c5)c(Cl)c4)c3c2)o1  IC50 (NCI-N87; ATP luminescence): 0.0572 µM
O=C(NO)c1ccc(Cn2cnc3c(Nc4ccc(F)c(Cl)c4)ncnc32)cc1  IC50 (MM1.S; MTT; 72 h): 2.69 µM
O=C(NO)Nc1nc2c(Cl)cc(Cl)cc2c(=O)n1-c1ccccc1  IC50 (SW480; MTT; 48 h): > 200 µM
O=P1(C2CCCCC2)CCCCC1  IC50 (SW480; MTT; 72 h): 5.1 µM
O=C(NO)c1ccc(Cn2cnc3c(Nc4cccc([N+](=O)[O-])c4)ncnc32)cc1  IC50 (MM1.S; MTT; 72 h): 1.56 µM
